According to ChEMBL document CHEMBL3525985, “Regiospecificity and stereospecificity of human UDP-glucuronosyltransferases in the glucuronidation of estriol, 16-epiestriol, 17-epiestriol, and 13-epiestradiol” (Drug Metab Dispos, 2013):

Assays:
Type in all cases: ADME
Settings in all cases: recombinant enzyme
[1] = target: T1, UDP-glucuronosyltransferase 1A4 (Homo sapiens, UniProt P22310); assay: Drug metabolism assessed as recombinant human C-terminal His-tagged UGT1A4-mediated 17-epiestriol-16-glucuronide formation at 200 uM after 15 to 60 mins by HPLC analysis in presence of UDPGA
T1 sequence (P22310 whole entry): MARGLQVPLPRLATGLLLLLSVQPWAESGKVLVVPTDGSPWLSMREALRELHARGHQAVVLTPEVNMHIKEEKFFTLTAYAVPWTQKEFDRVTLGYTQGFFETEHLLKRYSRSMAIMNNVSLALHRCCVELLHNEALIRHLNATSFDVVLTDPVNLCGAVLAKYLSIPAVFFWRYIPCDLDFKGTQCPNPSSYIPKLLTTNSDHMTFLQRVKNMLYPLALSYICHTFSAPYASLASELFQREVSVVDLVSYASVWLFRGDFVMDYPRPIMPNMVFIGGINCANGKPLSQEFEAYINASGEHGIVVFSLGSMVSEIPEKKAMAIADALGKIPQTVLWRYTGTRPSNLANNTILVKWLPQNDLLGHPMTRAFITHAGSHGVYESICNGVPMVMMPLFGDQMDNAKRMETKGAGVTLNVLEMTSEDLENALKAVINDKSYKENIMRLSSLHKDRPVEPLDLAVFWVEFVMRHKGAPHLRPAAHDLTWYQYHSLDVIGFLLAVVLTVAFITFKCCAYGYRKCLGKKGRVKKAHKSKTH
Outline: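 Screening at a single substrate concentration of 200 μM, in triplicate. The reaction used 5 or 50 µg of UGT-enriched insect cell membranes in 50 mM phosphate pH 7.4 with 10 mM MgCl₂ and 5 mM UDPGA, 10% final DMSO. Incubation was 15–60 min at 37°C. Perchloric acid stopped the reaction and supernatants were analysed by HPLC. Controls lacked UDPGA. Rates were normalized to relative UGT expression level.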

[2] = target: UDP-glucuronosyltransferase 1A7 (Homo sapiens, UniProt Q9HAW7); assay: Drug metabolism assessed as recombinant human C-terminal His-tagged UGT1A7-mediated 16-epiestriol-3-glucuronide formation after 15 to 60 mins by Michaelis-Menten equation analysis in presence of UDPGA
[3] = target: T2, UDP-glucuronosyltransferase 2A1 (Homo sapiens, UniProt P0DTE4); assay: Drug metabolism assessed as recombinant human C-terminal His-tagged UGT2A1-mediated estriol-16-glucuronide formation after 15 to 60 mins by Michaelis-Menten equation analysis in presence of UDPGA
T2 sequence (P0DTE4 whole entry): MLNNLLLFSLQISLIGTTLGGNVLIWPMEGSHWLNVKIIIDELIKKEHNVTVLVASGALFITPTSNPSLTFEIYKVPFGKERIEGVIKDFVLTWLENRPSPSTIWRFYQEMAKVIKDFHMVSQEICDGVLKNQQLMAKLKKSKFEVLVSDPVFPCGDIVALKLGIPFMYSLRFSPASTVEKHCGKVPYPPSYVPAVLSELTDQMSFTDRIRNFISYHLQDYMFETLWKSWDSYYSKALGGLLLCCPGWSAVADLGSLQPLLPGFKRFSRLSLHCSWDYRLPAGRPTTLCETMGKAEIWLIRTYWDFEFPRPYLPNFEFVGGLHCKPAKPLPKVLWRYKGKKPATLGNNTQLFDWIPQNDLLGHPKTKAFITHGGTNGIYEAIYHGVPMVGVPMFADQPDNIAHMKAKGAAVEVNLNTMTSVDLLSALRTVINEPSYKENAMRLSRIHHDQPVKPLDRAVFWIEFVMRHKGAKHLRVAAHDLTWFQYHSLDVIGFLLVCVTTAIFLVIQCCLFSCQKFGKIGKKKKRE

[4] = target: T3, UDP-glucuronosyltransferase 1A8 (Homo sapiens, UniProt Q9HAW9); assay: Drug metabolism assessed as recombinant human C-terminal His-tagged UGT1A8-mediated estriol-3-glucuronide formation at 200 uM after 15 to 60 mins by HPLC analysis in presence of UDPGA
T3 sequence (Q9HAW9 whole entry): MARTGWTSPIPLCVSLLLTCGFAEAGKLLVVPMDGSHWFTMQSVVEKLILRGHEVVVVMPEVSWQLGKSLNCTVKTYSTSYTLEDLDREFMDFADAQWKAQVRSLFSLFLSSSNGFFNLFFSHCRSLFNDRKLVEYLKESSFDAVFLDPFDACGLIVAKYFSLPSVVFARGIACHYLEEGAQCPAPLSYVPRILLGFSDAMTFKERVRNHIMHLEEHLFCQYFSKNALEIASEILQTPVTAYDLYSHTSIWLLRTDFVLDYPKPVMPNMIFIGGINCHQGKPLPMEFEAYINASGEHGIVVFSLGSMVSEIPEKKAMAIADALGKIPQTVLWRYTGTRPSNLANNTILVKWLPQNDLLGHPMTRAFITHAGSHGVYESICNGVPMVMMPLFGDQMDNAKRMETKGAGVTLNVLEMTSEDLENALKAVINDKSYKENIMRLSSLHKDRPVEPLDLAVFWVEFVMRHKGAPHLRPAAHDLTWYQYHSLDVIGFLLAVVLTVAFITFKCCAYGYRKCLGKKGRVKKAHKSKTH
Outline: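 Screen at 200 µM substrate (DMSO, 10% final) with 5 or 50 µg UGT-enriched insect-cell membranes in 50 mM phosphate pH 7.4, 10 mM MgCl2, 5 mM UDPGA; 37°C, 15–60 min. Stopped with perchloric acid, then iced and centrifuged; glucuronides resolved by HPLC. Triplicates with no-UDPGA controls; ≤10% substrate consumed; rates normalized to relative UGT expression (UGT1A7 15.5, UGT1A8 1.4; UGT1A3 = 1.0).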

UDP-glucuronosyltransferase 1A7, sequence (Q9HAW7 whole entry): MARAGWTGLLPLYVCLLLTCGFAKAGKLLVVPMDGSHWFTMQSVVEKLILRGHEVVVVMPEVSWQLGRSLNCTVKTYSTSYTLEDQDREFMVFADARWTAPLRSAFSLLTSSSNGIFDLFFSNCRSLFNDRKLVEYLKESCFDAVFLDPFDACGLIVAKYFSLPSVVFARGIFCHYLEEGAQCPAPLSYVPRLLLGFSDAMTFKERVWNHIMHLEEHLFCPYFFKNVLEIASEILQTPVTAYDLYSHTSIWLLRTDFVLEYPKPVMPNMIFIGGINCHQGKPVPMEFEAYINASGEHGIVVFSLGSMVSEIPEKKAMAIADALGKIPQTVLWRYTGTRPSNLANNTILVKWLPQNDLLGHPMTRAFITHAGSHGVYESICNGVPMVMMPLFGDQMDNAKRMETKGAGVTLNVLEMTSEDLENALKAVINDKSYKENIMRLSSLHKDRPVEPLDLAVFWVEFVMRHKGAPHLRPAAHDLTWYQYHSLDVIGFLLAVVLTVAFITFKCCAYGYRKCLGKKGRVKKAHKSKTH

## C[C@]12CC[C@@H]3c4ccc(O)cc4CC[C@H]3[C@@H]1C[C@@H](O)[C@H]2O
[1]
  Drug metabolism: metabolite_detected

## C[C@]12CC[C@@H]3c4ccc(O)cc4CC[C@H]3[C@@H]1C[C@H](O)[C@@H]2O [EPIESTRIOL]
[2]
  Drug metabolism: 0.5 pmol/min/mg

## C[C@]12CC[C@@H]3c4ccc(O)cc4CC[C@H]3[C@@H]1C[C@@H](O)[C@@H]2O [ESTRIOL]
[3]
  Drug metabolism: 4 pmol/min/mg
[4]
  Drug metabolism: metabolite_detected
